Measurements as given in ChEMBL document CHEMBL1154787, “Enaminonitrile in heterocyclic synthesis: synthesis and antimicrobial evaluation of some new pyrazole, isoxazole and pyrimidine derivatives incorporating a benzothiazole moiety” (2009).
In brackets after ≈: the same amount, converted by molar mass.

What was measured:
Assay type in all cases: functional
Botrytis fabae = assay: Antifungal activity against Botrytis fabae after 24-48 hrs by microdilution susceptibility test
How it was run: (§1)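 MIC by twofold serial dilution in wells, tested only for compounds giving inhibition zones >10 mm; microbial suspensions at 10⁶ CFU/mL inoculated into wells, incubated at 36 °C for 24–48 h, then MIC read.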

Bacillus thuringiensis [1] = assay: Antibacterial activity against Bacillus thuringiensis assessed as zone of inhibition diameter at 1 mg/mL after 24 hrs […]; conditions: read-out: DIZ
How it was run: (§2)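 Agar diffusion: 5 mm sterile filter-paper disks loaded with test compound in DMF (1 mg/mL) placed on agar seeded with the bacterium, in triplicate; DMF alone as control; incubated 37 °C for 24 h; mean inhibition-zone diameter recorded in mm.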

Pseudomonas aeruginosa [2] = assay: Antibacterial activity against Pseudomonas aeruginosa after 24-48 hrs by microdilution susceptibility test; how it was run: as §1
Escherichia coli [3] = assay: Antibacterial activity against Escherichia coli assessed as zone of inhibition diameter at 1 mg/mL after 24 hrs […]; conditions: read-out: DIZ; how it was run: as §2
Fusarium oxysporum [4] = assay: Antifungal activity against Fusarium oxysporum assessed as zone of inhibition diameter at 1 mg/mL after 48 hrs […]; conditions: read-out: DIZ
How it was run: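 Agar diffusion: 5 mm sterile filter-paper disks loaded with test compound in DMF (1 mg/mL) placed on agar seeded with the fungus, in triplicate; DMF alone as control; incubated at 37 °C for fungal plates; mean inhibition-zone diameter recorded in mm.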

Fusarium oxysporum [5] = assay: Antifungal activity against Fusarium oxysporum after 24-48 hrs by microdilution susceptibility test; how it was run: as §1
Bacillus subtilis [6] = assay: Antibacterial activity against Bacillus subtilis assessed as zone of inhibition diameter at 1 mg/mL after 24 hrs […]; conditions: read-out: DIZ; how it was run: as §2
Bacillus thuringiensis [7] = assay: Antibacterial activity against Bacillus thuringiensis after 24-48 hrs by microdilution susceptibility test; how it was run: as §1
Escherichia coli [8] = assay: Antibacterial activity against Escherichia coli after 24-48 hrs by microdilution susceptibility test; how it was run: as §1
Bacillus subtilis [9] = assay: Antibacterial activity against Bacillus subtilis after 24-48 hrs by microdilution susceptibility test; how it was run: as §1
Pseudomonas aeruginosa [10] = assay: Antibacterial activity against Pseudomonas aeruginosa assessed as zone of inhibition diameter at 1 mg/mL after 24 hrs […]; conditions: read-out: DIZ; how it was run: as §2

Row | SMILES | MIC (Botrytis fabae) | zone of inhibition at 1000 µg/mL (Bacillus thuringiensis [1]) | MIC (Pseudomonas aeruginosa [2]) | zone of inhibition at 1000 µg/mL (Escherichia coli [3]) | zone of inhibition at 1000 µg/mL (Fusarium oxysporum [4]) | MIC (Fusarium oxysporum [5]) | zone of inhibition at 1000 µg/mL (Bacillus subtilis [6]) | MIC (Bacillus thuringiensis [7]) | MIC (Escherichia coli [8]) | MIC (Bacillus subtilis [9]) | zone of inhibition at 1000 µg/mL (Pseudomonas aeruginosa [10])
1 | NC1=Nc2ccccc2NC=C1C(=O)Nc1nc2ccccc2s1 | 12.5 µg/mL (≈ 37.3 µM) | 31 mm | 6.25 µg/mL (≈ 18.6 µM) | 25 mm | 25 mm | 25 µg/mL (≈ 74.5 µM) | 37 mm | 12.5 µg/mL (≈ 37.3 µM) | 25 µg/mL (≈ 74.5 µM) | 6.25 µg/mL (≈ 18.6 µM) | 37 mm
2 | Nc1oncc1C(=O)Nc1nc2ccccc2s1 | 6.25 µg/mL (≈ 24 µM) | 25 mm | 50 µg/mL (≈ 192 µM) | 19 mm | 25 mm | 25 µg/mL (≈ 96.1 µM) | 19 mm | 25 µg/mL (≈ 96.1 µM) | 50 µg/mL (≈ 192 µM) | 50 µg/mL (≈ 192 µM) | 19 mm
3 | N#C/C(=C/N)C(=O)Nc1nc2ccccc2s1 | 6.25 µg/mL (≈ 25.6 µM) | 19 mm | 100 µg/mL (≈ 409 µM) | 25 mm | 31 mm | 12.5 µg/mL (≈ 51.2 µM) | 13 mm | 50 µg/mL (≈ 205 µM) | 25 µg/mL (≈ 102 µM) | 100 µg/mL (≈ 409 µM) | 13 mm
4 | N#C/C(=C\NNc1ccccc1)C(=O)Nc1nc2ccccc2s1 | 6.25 µg/mL (≈ 18.6 µM) | 19 mm | 25 µg/mL (≈ 74.5 µM) | 31 mm | 31 mm | 12.5 µg/mL (≈ 37.3 µM) | 13 mm | 50 µg/mL (≈ 149 µM) | 12.5 µg/mL (≈ 37.3 µM) | 100 µg/mL (≈ 298 µM) | 25 mm
5 | Nc1[nH]ncc1C(=O)Nc1nc2ccccc2s1 | 3.12 µg/mL (≈ 12.1 µM) | 19 mm | 12.5 µg/mL (≈ 48.2 µM) | 31 mm | 37 mm | 6.25 µg/mL (≈ 24.1 µM) | 31 mm | 50 µg/mL (≈ 193 µM) | 12.5 µg/mL (≈ 48.2 µM) | 12.5 µg/mL (≈ 48.2 µM) | 31 mm
6 | CN(C)/C=C(\C#N)C(=O)Nc1nc2ccccc2s1 | 25 µg/mL (≈ 91.8 µM) | 25 mm | 50 µg/mL (≈ 184 µM) | 13 mm | 25 mm | 25 µg/mL (≈ 91.8 µM) | 13 mm | 25 µg/mL (≈ 91.8 µM) | 100 µg/mL (≈ 367 µM) | 100 µg/mL (≈ 367 µM) | 19 mm
7 | Nc1ncc(C(=O)Nc2nc3ccccc3s2)c(N)n1 | 3.12 µg/mL (≈ 10.9 µM) | 25 mm | 50 µg/mL (≈ 175 µM) | 25 mm | 37 mm | 6.25 µg/mL (≈ 21.8 µM) | 31 mm | 25 µg/mL (≈ 87.3 µM) | 25 µg/mL (≈ 87.3 µM) | 12.5 µg/mL (≈ 43.7 µM) | 19 mm
8 | N#Cc1cncn(-c2nc3ccccc3s2)c1=O | 12.5 µg/mL (≈ 49.2 µM) | 19 mm | 50 µg/mL (≈ 197 µM) | 19 mm | 19 mm | 50 µg/mL (≈ 197 µM) | 31 mm | 50 µg/mL (≈ 197 µM) | 50 µg/mL (≈ 197 µM) | 12.5 µg/mL (≈ 49.2 µM) | 19 mm
9 | N=c1c(C(=O)Nc2nc3ccccc3s2)cnc2sccn12 | 12.5 µg/mL (≈ 38.2 µM) | 25 mm | 6.25 µg/mL (≈ 19.1 µM) | 25 mm | 25 mm | 25 µg/mL (≈ 76.4 µM) | 31 mm | 25 µg/mL (≈ 76.4 µM) | 25 µg/mL (≈ 76.4 µM) | 12.5 µg/mL (≈ 38.2 µM) | 37 mm
10 | N#C/C(=C\NN)C(=O)Nc1nc2ccccc2s1 | 6.25 µg/mL (≈ 24.1 µM) | 19 mm | 25 µg/mL (≈ 96.4 µM) | 25 mm | 19 mm | 50 µg/mL (≈ 193 µM) | 13 mm | 50 µg/mL (≈ 193 µM) | 25 µg/mL (≈ 96.4 µM) | 100 µg/mL (≈ 386 µM) | 25 mm
11 | Nc1c(C(=O)Nc2nc3ccccc3s2)cnc2nnnn12 | 3.12 µg/mL (≈ 10 µM) | 31 mm | 50 µg/mL (≈ 160 µM) | 19 mm | 37 mm | 6.25 µg/mL (≈ 20 µM) | 43 mm | 12.5 µg/mL (≈ 40 µM) | 50 µg/mL (≈ 160 µM) | 3.12 µg/mL (≈ 10 µM) | 19 mm
12 | Nc1c(C(=O)Nc2nc3ccccc3s2)cnn1-c1ccccc1 | 12.5 µg/mL (≈ 37.3 µM) | 19 mm | 50 µg/mL (≈ 149 µM) | 19 mm | 19 mm | 50 µg/mL (≈ 149 µM) | 31 mm | 50 µg/mL (≈ 149 µM) | 50 µg/mL (≈ 149 µM) | 12.5 µg/mL (≈ 37.3 µM) | 19 mm
13 | N=c1c(C(=O)Nc2nc3ccccc3s2)cnc2ccccn12 | 6.25 µg/mL (≈ 19.4 µM) | 31 mm | 50 µg/mL (≈ 156 µM) | 31 mm | 25 mm | 25 µg/mL (≈ 77.8 µM) | 37 mm | 12.5 µg/mL (≈ 38.9 µM) | 12.5 µg/mL (≈ 38.9 µM) | 6.25 µg/mL (≈ 19.4 µM) | 19 mm
14 | O=C(N[C@H](CO)[C@H](O)c1ccc([N+](=O)[O-])cc1)C(Cl)Cl [CHLORAMPHENICOL] |  | 37 mm | 6.25 µg/mL (≈ 19.3 µM) | 37 mm |  |  | 37 mm | 6.25 µg/mL (≈ 19.3 µM) | 6.25 µg/mL (≈ 19.3 µM) | 6.25 µg/mL (≈ 19.3 µM) | 37 mm
15 | OC(Cn1cncn1)(Cn1cncn1)c1ccc(F)cc1F [FLUCONAZOLE] | 3.12 µg/mL (≈ 10.2 µM) |  |  |  | 43 mm | 3.12 µg/mL (≈ 10.2 µM) |  |  |  |  | 
16 | CN[C@@H]1[C@H](O[C@H]2[C@H](O[C@H]3[C@H](O)[C@@H](O)[C@H](N=C(N)N)[C@@H](O)[C@@H]3N=C(N)N)O[C@@H](C)[C@]2(O)C=O)O[C@@H](CO)[C@H](O)[C@H]1O [STREPTOMYCIN] |  | 37 mm | 6.25 µg/mL (≈ 10.7 µM) | 37 mm |  |  | 43 mm | 6.25 µg/mL (≈ 10.7 µM) | 6.25 µg/mL (≈ 10.7 µM) | 3.12 µg/mL (≈ 5.37 µM) | 37 mm
